We go through eight compounds from ChEMBL document CHEMBL2321721 (ACS Med Chem Lett, 2013).

Calls of active or inactive are those of the source. No cut-off for these calls is given here.

For data set [1], the target named is T1, Ribosomal protein S6 kinase alpha-3 (Homo sapiens, UniProt P51812). Kind of data set: Ratio of SL0101 IC50 to compound IC50 for recombinant RSK2 (unknown origin) expressed in baculovirus infected Sf9 cells by chemiluminescence analysis.
Data set [2] is described as follows: Partition coefficient, log P of the compound. It counts as physicochemical. To be noted: octanol/water.
Data set [3] concerns the target T1, Ribosomal protein S6 kinase alpha-3. Briefly: Inhibition of RSK2 in human MCF7 cells assessed as reduction of PMA-induced decrease in EF2 kinase phosphorylation at 25 uM pretreated for 24 hrs prior to PMA addition measured after 20 mins by immunoblot analysis. It counts as cell-based. Put shortly:
(§1)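 MCF-7 cells pretreated with inhibitor or vehicle, then stimulated with PMA or treated with DMSO vehicle. Lysates analysed by immunoblotting for eEF2 phosphorylation and other RSK biomarkers. Inhibitor concentrations were 100 μM or 25 μM.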

The target is the same in data set [4]. Briefly: Inhibition of RSK2 in human PMA-stimulated MCF7 cells assessed as decrease in expression of 27kDa protein harboring (Lys/Arg)X(Lys/Arg)XX(pSer/pThr) motif at 25 uM pretreated for 24 hrs prior to PMA addition measured after 20 mins immunoblot analysis. It counts as cell-based. The essentials:
as §1
Background: In western blotting, separated proteins are transferred to a membrane and probed.

For data set [5], the system named is MCF-10A. Briefly: Inhibition of human MCF10A cell proliferation assessed as decrease in ATP content after 48 hrs by CellTiter-GloTM assay. It counts as cell-based. Put shortly:
(§2)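 Compounds added at time 0 to MCF-7 or MCF-10A cells at various concentrations, 25 μM or lower. Proliferation read as ATP content after 48 h of treatment, expressed as fold proliferation as a percentage of vehicle-treated cells. n = 3 in quadruplicate, SD, Student's t test.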
(In general: ATP-based viability assays read luminescence as a measure of living cells.)

Data set [6] relates to MCF7. Briefly: Decrease in cyclin D1 level in human PMA-stimulated MCF7 cells at 25 uM pretreated for 24 hrs prior to PMA addition measured after 20 mins by immunoblot analysis. It counts as functional, cell-based. The essentials:
as §1

Data set [7] relates to MCF7. Kind of data set: Inhibition of human MCF7 cell proliferation assessed as decrease in ATP content at 25 uM after 48 hrs by CellTiter-GloTM assay relative to SL0101. It counts as functional. To be noted: MCF7, 48 h. Put shortly: as §2
Data set [8] deals with T1, Ribosomal protein S6 kinase alpha-3. Briefly: Inhibition of recombinant RSK2 (unknown origin) expressed in baculovirus infected Sf9 cells assessed as decrease in substrate phosphorylation using GST-fusion protein containing ERalpha-Ser167 sequence-RLASTND as substrate by chemiluminescence analysis.
The subject of data set [9] is MCF7. Kind of data set: Decrease in cyclin D1 level in human PMA-stimulated MCF7 cells at 100 uM pretreated for 2 hrs prior to PMA addition measured after 20 mins by immunoblot analysis. It counts as functional, cell-based. The essentials:
as §1

Data set [10] deals with T1, Ribosomal protein S6 kinase alpha-3. To be noted: MCF7, 100 uM.
The nature of data set [11]: Initial plasma concentration in CD1 mouse at 1 mg/kg, iv. The class given is ADME, organism-based. Further details: dose 1 mg/kg, route intravenous. Put shortly: (§3)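 Male CD-1 mice given a single dose, 1 mg/kg iv or 2.5 mg/kg ip, in 1:1:15 Cremophor:EtOH:phosphate-buffered saline carrier. Plasma concentrations measured. AUC extrapolated to infinity and normalized to dose in mg/kg. C0 is maximum plasma concentration extrapolated to t = 0. Cmax is the observed maximum plasma concentration.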

Data set [12] concerns Plasma. Briefly: Cmax in CD1 mouse plasma at 2.5 mg/kg, ip. It counts as ADME, organism-based. Further details: dose 2.5 mg/kg, route intraperitoneal. To be noted: in vivo. Put shortly:
as §3

Data set [13] is described as follows: Half life in CD1 mouse at 2.5 mg/kg, ip. The class given is ADME, organism-based. Further details: dose 2.5 mg/kg, route intraperitoneal. Conditions: in vivo. The essentials: as §3
Data set [14] in a line: Half life in CD1 mouse at 1 mg/kg, iv. The class given is ADME, organism-based. Also noted: dose 1 mg/kg, route intravenous. Conditions: in vivo. Put shortly: as §3
The test system of data set [15] is Mus musculus. Kind of data set: Dose normalized AUC in CD1 mouse at 2.5 mg/kg, ip. It counts as ADME, organism-based. Also noted: dose 2.5 mg/kg, route intraperitoneal. To be noted: in vivo. The essentials:
as §3

Data set [16] has as its system Mus musculus. Kind of data set: Dose normalized AUC in CD1 mouse at 1 mg/kg, iv. Also noted: dose 1 mg/kg, route intravenous. Conditions: in vivo. It counts as ADME, organism-based. The essentials:
as §3

Data set [17] has as its target T1, Ribosomal protein S6 kinase alpha-3. To be noted: MCF7, 100 uM. The source holds these as a separate data set.

T1 sequence (P51812 whole entry): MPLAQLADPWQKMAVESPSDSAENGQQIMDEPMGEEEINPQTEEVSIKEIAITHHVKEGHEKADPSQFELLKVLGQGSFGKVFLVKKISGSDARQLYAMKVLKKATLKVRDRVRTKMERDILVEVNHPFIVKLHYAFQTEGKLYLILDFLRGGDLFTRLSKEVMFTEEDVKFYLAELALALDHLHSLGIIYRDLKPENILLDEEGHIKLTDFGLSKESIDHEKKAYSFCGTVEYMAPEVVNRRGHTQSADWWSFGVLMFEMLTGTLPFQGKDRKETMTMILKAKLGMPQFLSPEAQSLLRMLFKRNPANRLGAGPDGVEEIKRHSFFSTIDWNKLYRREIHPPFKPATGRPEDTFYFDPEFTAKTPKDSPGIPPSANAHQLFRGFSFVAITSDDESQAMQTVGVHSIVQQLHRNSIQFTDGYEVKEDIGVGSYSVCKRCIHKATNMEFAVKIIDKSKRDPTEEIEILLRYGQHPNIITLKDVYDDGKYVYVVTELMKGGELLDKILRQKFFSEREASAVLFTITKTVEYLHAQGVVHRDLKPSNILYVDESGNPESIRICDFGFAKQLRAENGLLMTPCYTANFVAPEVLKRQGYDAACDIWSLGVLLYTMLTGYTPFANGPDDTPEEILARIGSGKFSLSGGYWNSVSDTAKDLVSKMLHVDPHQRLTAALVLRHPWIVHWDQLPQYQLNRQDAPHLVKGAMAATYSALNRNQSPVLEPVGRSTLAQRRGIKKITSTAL

By logP is commonly meant a log measure of how a compound divides between an organic and an aqueous phase. The low end stands for a more hydrophilic compound, the high end for a more lipophilic compound. In general, inhibition refers to the percentage by which the read-out fell short of the control. As to `CCC[C@@H]1O[C@@H](Oc2c(-c3ccc(O)cc3)oc3cc(O)cc(O)c3c2=O)[C@H](O)[C@H](OC(C)=O)[C@H]1OC(C)=O`, the Ratio IC50 in [1] was > 40. Moreover, in data set [2], the lipophilicity (logP) was found to be 3.17. For the same compound, the inhibition result in [3], in [4] and in data set [6] was “Active” in each case. Further, in data set [5], the Activity result is “Non-toxic”. Moreover, the inhibition at 25 µM in [7] turned out to be 50%.

A word on the IC50: it is the concentration that inhibits the measured activity by half. As for `CCC[C@@H]1O[C@@H](Oc2c(-c3ccc(O)cc3)oc3cc(O)cc(O)c3c2=O)[C@H](O)[C@H](O)[C@H]1OC(C)=O`, the log partition coefficient (logP) in [2] was 2.9. For the same compound, in data set [8], the IC50 worked out at 1500 nM.

As to `CC[C@@H]1O[C@@H](Oc2c(-c3ccc(O)cc3)oc3cc(O)cc(O)c3c2=O)[C@H](O)[C@H](O)[C@H]1O`, the logP in data set [2] stood at 1.64. For the same compound, in [8], the concentration for half-maximal inhibition (IC50) was determined as 1510 nM.

In general, Cmax refers to the highest concentration seen after dosing. Usually half-life stands for the time in which the quantity being followed falls by half. The low end stands for fast loss, the high end for slow loss. In [2], `CC(=O)O[C@@H]1[C@@H](OC(C)=O)[C@@H](O)[C@H](Oc2c(-c3ccc(O)cc3)oc3cc(O)cc(O)c3c2=O)O[C@H]1C` gave a logP of 2.11. The inhibition entry in data set [9], in data set [10] and in data set [17] was “Active” each time. The compound also yielded a C0 in data set [11] of 291 ng/mL. The compound also showed a Cmax in data set [12] of 1851 ng/mL. Besides, the half-life is 24 min in [13] and 9 min in [14]. Also, the figures for the AUC/dose in data set [15] and in data set [16] were 1023 ng·kg·h/mL/mg and 38.7 ng·kg·h/mL/mg, respectively.

Turning to `CCC[C@@H]1O[C@@H](Oc2c(-c3ccc(O)cc3)oc3cc(O)cc(O)c3c2=O)[C@H](OC(C)=O)[C@H](OC(C)=O)[C@H]1OC(C)=O`, the logP in [2] turned out to be 3.87. In addition, the IC50 in data set [8] came out at 1770 nM.

With `CCC[C@@H]1O[C@@H](Oc2c(-c3ccc(O)cc3)oc3cc(O)cc(O)c3c2=O)[C@H](OC(C)=O)[C@H](O)[C@H]1OC(C)=O`, the logP in data set [2] is 3.39. In data set [8], the IC50 was determined as 620 nM.

As to `CC(C)C[C@@H]1O[C@@H](Oc2c(-c3ccc(O)cc3)oc3cc(O)cc(O)c3c2=O)[C@H](O)[C@H](O)[C@H]1O`, in data set [2], the logP worked out at 2.41.

In turn, `CCC[C@@H]1O[C@@H](Oc2c(-c3ccc(O)cc3)oc3cc(O)cc(O)c3c2=O)[C@H](O)[C@H](O)[C@H]1O` showed a logP in data set [2] of 2.2.
